{"source": "ChEMBL document CHEMBL5329152", "about": "“Synthesis and anti-hepatocellular carcinoma evaluation of salicylic acid-modified indole trimethoxy flavonoid derivatives” (RSC Med Chem, 2023)", "key": {"[1]": {"test_system": "SMMC-7721", "experiment": "Induction of apoptosis in human SMMC-7721 cells at 3 uM incubated for 48 hrs by AnnexinV-FITC/PI staining based flow cytometry (reference value: 3.090 %)", "type": "functional"}, "[2]": {"test_system": "HGC-27", "experiment": "Antiproliferative activity against human HGC-27 cells assessed as inhibition of cell proliferation incubated for 48 hrs by MTT assay", "type": "functional, cell-based", "conditions": "HGC-27, 48 h", "in_short": "(§1)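 Cells seeded at 5×10^3 per well, left overnight, then given fresh medium with drug at 128, 64, 32, 16, 8, 4, 2 and 1 μM. Kept 48 h at 37 °C under 5% CO₂. Positive controls were CA4, […] and 5-FU. Read by MTT staining with absorbance at 490 nm, and IC₅₀ calculated from it.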"}, "[3]": {"test_system": "HepG2", "experiment": "Antiproliferative activity against human HepG2 cells assessed as inhibition of cell proliferation incubated for 48 hrs by MTT assay", "type": "functional, cell-based", "conditions": "HepG2, 48 h", "in_short": "as §1"}, "[4]": {"test_system": "MDA-MB-231", "experiment": "Antiproliferative activity against human MDA-MB-231 cells assessed as inhibition of cell proliferation incubated for 48 hrs by MTT assay", "type": "functional, cell-based", "conditions": "MDA-MB-231, 48 h", "in_short": "as §1"}, "[5]": {"test_system": "SMMC-7721", "experiment": "Inhibition of colony formation in human SMMC-7721 cells assessed as decrease in number of living cells incubated after 10 days by crystal violet based assay", "type": "functional, cell-based", "conditions": "dose 1.5-6 µM, time 10.0 day", "in_short": "(§2)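 Seeded at 1.5×10^3 cells per well in 6-well plates and grown 24 h. Given drug at 0, 1.5, 3 or 6 μM for 10 days, with medium renewed every 48 h. On day 11 washed with PBS, fixed 15 min in 4% paraformaldehyde, stained 15 min with 0.1% crystal violet, then dried and photographed.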"}, "[6]": {"test_system": "SMMC-7721", "experiment": "Inhibition of colony formation in human SMMC-7721 cells assessed as complete inhibition in cell growth incubated at 6 uM after 10 days by crystal violet based assay", "type": "functional", "conditions": "time 10.0 day", "in_short": "as §2"}, "[7]": {"test_system": "SMMC-7721", "experiment": "Inhibition of colony formation in human SMMC-7721 cells incubated at 6 uM after 10 days by crystal violet based assay", "type": "functional, cell-based", "conditions": "time 10.0 day", "in_short": "as §2"}, "[8]": {"test_system": "SMMC-7721", "experiment": "Induction of apoptosis in human SMMC-7721 cells assessed as viable cells at 1.5 uM incubated for 48 hrs by AnnexinV-FITC/PI staining based flow cytometry (Rvb =93.6 %)", "type": "functional", "conditions": "read-out: Activity"}, "[9]": {"test_system": "SMMC-7721", "experiment": "Induction of apoptosis in human SMMC-7721 cells assessed as early apoptotic cells at 1.5 uM incubated for 48 hrs by AnnexinV-FITC/PI staining based flow cytometry (Rvb =0.739 %)", "type": "functional"}, "[10]": {"test_system": "SMMC-7721", "experiment": "Induction of apoptosis in human SMMC-7721 cells assessed as viable cells at 3 uM incubated for 48 hrs by AnnexinV-FITC/PI staining based flow cytometry (Rvb =93.6 %)", "type": "functional", "conditions": "read-out: Activity"}, "[11]": {"test_system": "SMMC-7721", "experiment": "Induction of apoptosis in human SMMC-7721 cells assessed as late apoptotic cells at 3 uM incubated for 48 hrs by AnnexinV-FITC/PI staining based flow cytometry (Rvb =3.17 %)", "type": "functional"}, "[12]": {"test_system": "SMMC-7721", "experiment": "Induction of apoptosis in human SMMC-7721 cells assessed as early apoptotic cells at 6 uM incubated for 48 hrs by AnnexinV-FITC/PI staining based flow cytometry (Rvb =0.739 %)", "type": "functional"}, "[13]": {"test_system": "SMMC-7721", "experiment": "Induction of apoptosis in human SMMC-7721 cells assessed as late apoptotic cells at 6 uM incubated for 48 hrs by AnnexinV-FITC/PI staining based flow cytometry (Rvb =3.17 %)", "type": "functional"}, "[14]": {"test_system": "SMMC-7721", "experiment": "Induction of apoptosis in human SMMC-7721 cells at 1.5 uM incubated for 48 hrs by AnnexinV-FITC/PI staining based flow cytometry (reference value: 3.090 %)", "type": "functional"}, "[15]": {"test_system": "SMMC-7721", "experiment": "Induction of apoptosis in human SMMC-7721 cells at 6 uM incubated for 48 hrs by AnnexinV-FITC/PI staining based flow cytometry (reference value: 3.090 %)", "type": "functional"}, "[16]": {"test_system": "SMMC-7721", "experiment": "Induction of cell cycle distribution in human SMMC-7721 cells assessed as accumulation of cells in G1 phase at 6 uM incubated for 48 hrs by PI staining based flow cytometric analysis relative to control", "type": "functional", "in_short": "(§3)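 Seeding was 1×10^4 cells per well in 6-well plates with 24 h preculture, then 48 h exposure at 0, 1.5, 3 or 6 μM. Trypsinized cells were PBS-washed and fixed overnight in cold 70% ethanol. RNase A treatment ran 30 min at 37 °C, then PI 30 min in the dark at 4 °C. Flow cytometry at 488 nm; n = 3.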"}, "[17]": {"test_system": "SMMC-7721", "experiment": "Induction of cell cycle distribution in human SMMC-7721 cells assessed as accumulation of cells in S phase at 1.5 uM incubated for 48 hrs by PI staining based flow cytometric analysis relative to control", "type": "functional", "in_short": "as §3"}, "[18]": {"test_system": "SMMC-7721", "experiment": "Induction of cell cycle distribution in human SMMC-7721 cells assessed as accumulation of cells in S phase at 3 uM incubated for 48 hrs by PI staining based flow cytometric analysis relative to control", "type": "functional", "in_short": "as §3"}, "[19]": {"test_system": "SMMC-7721", "experiment": "Induction of cell cycle distribution in human SMMC-7721 cells assessed as accumulation of cells in S phase at 6 uM incubated for 48 hrs by PI staining based flow cytometric analysis relative to control", "type": "functional", "in_short": "as §3"}, "[20]": {"test_system": "SMMC-7721", "experiment": "Induction of cell cycle distribution in human SMMC-7721 cells assessed as decreased accumulation of cells in G2 phase at 1.5 to 6 uM incubated for 48 hrs by PI staining based flow cytometric analysis", "type": "functional", "conditions": "dose 1.5-6 µM", "in_short": "as §3"}, "[21]": {"test_system": "SMMC-7721", "experiment": "Antitumor activity against human SMMC-7721 cells assessed as decrease in VEGF protein expression level at 1.5 to 6 uM by western blotting analysis", "type": "functional, cell-based", "conditions": "dose 1.5-6 µM", "in_short": "(§4)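 Cells treated at 0, 1.5, 3 or 6 μM, lysed in RIPA, and protein measured by BCA. Semi-dry transfer to PVDF, then blocking 2 h in 5% nonfat milk at room temperature. Primary antibody overnight at 4 °C, secondary at room temperature. Chemiluminescence imaging with grayscale densitometry; n = 3.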"}, "[22]": {"test_system": "SMMC-7721", "experiment": "Inhibition of glycolysis in human SMMC-7721 cells assessed as decrease in PKM2 protein expression level at 1.5 to 6 uM by western blotting analysis", "type": "functional, cell-based", "conditions": "dose 1.5-6 µM", "in_short": "as §4"}, "[23]": {"biological_target": "T1, Tubulin (Homo sapiens) (UniProt P68371+Q9H4B7+P0DPH7+P68366+Q13509+Q71U36+P04350+Q3ZCM7+P07437+P68363+Q9BQE3+Q6PEY2+Q13885+Q9BVA1+Q9BUF5)", "experiment": "Inhibition of tubulin in human SMMC-7721 cells assessed as shrunk of nuclei at 1.5 to 6 uM incubated for 48 hrs by immunofluorescence assay", "type": "cell-based", "conditions": "dose 1.5-6 µM", "in_short": "(§5)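 Cells grown on coverslips in 6-well plates were exposed for 48 h at 0, 1.5, 3 or 6 μM. Fixed in 4% paraformaldehyde and blocked with BSA. Probed in turn with primary antibody, Cy3-labelled goat anti-mouse IgG and DAPI. Imaged by laser scanning confocal microscopy.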"}, "[24]": {"biological_target": "T1, Tubulin (Homo sapiens)", "experiment": "Inhibition of tubulin in human SMMC-7721 cells assessed as denaturated nuclei at 1.5 to 6 uM incubated for 48 hrs by immunofluorescence assay", "type": "cell-based", "conditions": "dose 1.5-6 µM", "in_short": "as §5"}, "[25]": {"biological_target": "T1, Tubulin (Homo sapiens)", "experiment": "Inhibition of tubulin in human SMMC-7721 cells assessed as ruptured nucleus at 6 uM incubated for 48 hrs by immunofluorescence assay", "type": "cell-based", "in_short": "as §5"}, "[26]": {"biological_target": "T1, Tubulin (Homo sapiens)", "experiment": "Inhibition of tubulin in human SMMC-7721 cells assessed as dispersed nucleus at 6 uM incubated for 48 hrs by immunofluorescence assay", "type": "cell-based", "in_short": "as §5"}, "[27]": {"biological_target": "T1, Tubulin (Homo sapiens)", "experiment": "Inhibition of tubulin in human SMMC-7721 cells assessed as disappearance of Cy3-stained tubulin at 1.5 to 6 uM incubated for 48 hrs by immunofluorescence assay", "type": "cell-based", "conditions": "dose 1.5-6 µM", "in_short": "as §5"}}, "note": "pIC50: −log10 of the molar value. The source made the active and inactive calls. The calls are words filed in the database; no cut-off is given here.", "data": [{"smiles": "COc1cc(C)ccc1C(=O)n1cc(-c2cc(=O)c3c(OC)c(OC)c(OC)cc3o2)c2ccccc21", "values": [{"measurement": "Activity", "setting": "[1]", "result": 18.07, "unit": "%"}, {"measurement": "pIC50", "setting": "[2]", "result": 4.98}, {"measurement": "pIC50", "setting": "[3]", "result": 5.33}, {"measurement": "pIC50", "setting": "[4]", "result": 5.30}, {"measurement": "inhibition", "setting": "[5]", "result": "Dose-Dependent Effect"}, {"measurement": "inhibition", "setting": "[6]", "result": "Active"}, {"measurement": "inhibition", "setting": "[7]", "result": "Active"}, {"measurement": "viability at 1.5 µM", "setting": "[8]", "result": 84.2, "unit": "%"}, {"measurement": "Activity", "setting": "[9]", "result": 1.93, "unit": "%"}, {"measurement": "viability at 3 µM", "setting": "[10]", "result": 74.3, "unit": "%"}, {"measurement": "Activity", "setting": "[11]", "result": 11.5, "unit": "%"}, {"measurement": "Activity", "setting": "[12]", "result": 11.6, "unit": "%"}, {"measurement": "Activity", "setting": "[13]", "result": 12.7, "unit": "%"}, {"measurement": "Activity", "setting": "[14]", "result": 7.9, "unit": "%"}, {"measurement": "Activity", "setting": "[15]", "result": 24.3, "unit": "%"}, {"measurement": "Activity", "setting": "[16]", "result": 65.15, "unit": "%"}, {"measurement": "Activity", "setting": "[17]", "result": 34.37, "unit": "%"}, {"measurement": "Activity", "setting": "[18]", "result": 14.69, "unit": "%"}, {"measurement": "Activity", "setting": "[19]", "result": 23.62, "unit": "%"}, {"measurement": "Activity", "setting": "[20]", "result": "Active"}, {"measurement": "Activity", "setting": "[21]", "result": "Active"}, {"measurement": "inhibition", "setting": "[22]", "result": "Active"}, {"measurement": "inhibition", "setting": "[23]", "result": "Active"}, {"measurement": "inhibition", "setting": "[24]", "result": "Active"}, {"measurement": "inhibition", "setting": "[25]", "result": "Active"}, {"measurement": "inhibition", "setting": "[26]", "result": "Active"}, {"measurement": "inhibition", "setting": "[27]", "result": "Active"}]}]}
